Laboratory results: ChEMBL document CHEMBL2346611, “Preliminary structure-activity relationships and biological evaluation of novel antitubercular indolecarboxamide derivatives against drug-susceptible and drug-resistant Mycobacterium tuberculosis strains” (J Med Chem, 2013)
Converted amounts (≈) assume the structure as drawn.

What was measured:
Type in all cases: functional
[1] = system: Mycobacterium tuberculosis; assay: Antitubercular activity against extensively drug resistant Mycobacterium tuberculosis V2475 by microplate Alamar Blue assay
[2] = system: Mycobacterium tuberculosis; assay: Antitubercular activity against extensively drug resistant Mycobacterium tuberculosis R506 by microplate Alamar Blue assay
Method in brief: (§1)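 Mycobacterium tuberculosis strains were used: H37Rv, and clinical strains from KwaZulu-Natal (MDR KZN494 and V2475; XDR TF274 and R506). Growth was read by microplate Alamar Blue assay. MIC is the lowest drug concentration giving at least a 90% reduction of the bacterial growth signal. Values are the average of three individual measurements.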

[3] = system: Mycobacterium tuberculosis; assay: Antitubercular activity against multi drug resistant Mycobacterium tuberculosis KZN494 by microplate Alamar Blue assay; method in brief: as §1
[4] = system: Mycobacterium tuberculosis; assay: Antitubercular activity against extensively drug resistant Mycobacterium tuberculosis TF274 by microplate Alamar Blue assay; method in brief: as §1

Compound: Cc1cc(C)c2cc(C(=O)NC3CCCCC3)[nH]c2c1
- MIC90 [1]: 0.93 µM (≈ 0.251 µg/mL)
- MIC90 [2]: 0.46 µM (≈ 0.124 µg/mL)
- MIC90 [3]: 3.7 µM (≈ 1 µg/mL)
- MIC90 [4]: 0.46 µM (≈ 0.124 µg/mL)

Compound: Cc1cc(C)c2cc(C(=O)NC3CCCCCCC3)[nH]c2c1
- MIC90 [2]: 0.0067 µM (≈ 0.002 µg/mL)
- MIC90 [4]: 0.026 µM (≈ 0.00776 µg/mL)

Compound: Cc1cc(C)c2cc(C(=O)NC3CCCCCC3)[nH]c2c1
- MIC90 [1]: 0.11 µM (≈ 0.0313 µg/mL)
- MIC90 [2]: 0.055 µM (≈ 0.0156 µg/mL)
- MIC90 [3]: 0.11 µM (≈ 0.0313 µg/mL)
- MIC90 [4]: 0.055 µM (≈ 0.0156 µg/mL)
